From paper PMC6045484 (ACS Omega, 2018)
Values after ≈ are worked out from the molar mass of the structure shown.

Columns and labels:
P. falciparum (D6) = experiment: in vitro antimalarial activity, plasmodial LDH; assay type: cell-based, Plasmodium falciparum; settings: Plasmodium falciparum, D6, 72 h, read-out: P. falciparum (D6) IC50
P. falciparum (W2) = experiment: in vitro antimalarial activity, plasmodial LDH; assay type: cell-based, Plasmodium falciparum; settings: Plasmodium falciparum, W2, 72 h, read-out: P. falciparum (W2) IC50, CQ-resistant W2 strain, 72 h
How it was run: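 P. falciparum-infected erythrocytes (2% parasitemia, 2% hematocrit) in RPMI 1640 with 10% human serum and 60 μg/mL amikacin. Exposed to test compound dilutions for 72 h at 37 °C under 90% N2/5% O2/5% CO2. LDH measured with Malstat reagent (30 min, room temperature), then NBT/PES for 1 h in the dark, stopped with 5% acetic acid, read at 650 nm. IC50 from dose-response curves.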

[1] = system: SK-MEL, KB, BT-549, SK-OV-3, VERO and LLC-PK1 cells; experiment: cytotoxicity, neutral red uptake assay; assay type: cell-based, mammalian; settings: highest test concentration 4760 ng/mL
How it was run: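 Cells seeded at 25 000/well and allowed 24 h to reach confluence. Test compound was then added and incubated 48 h. Viable cells were counted by a modified neutral red uptake method. The panel was four human cancer lines and two noncancerous mammalian kidney lines. Doxorubicin served as positive control and DMSO as negative control.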

[2] = system: L. donovani promastigotes; experiment: in vitro antileishmanial activity, alamarBlue assay; assay type: cell-based, Leishmania donovani; settings: Leishmania donovani, 48 h; for IC50: read-out: L. donovani IC50, promastigotes, 48 h; for IC90: read-out: L. donovani IC90, promastigotes, 48 h
C. albicans ATCC90028 = experiment: in vitro antifungal activity; assay type: cell-based, Candida albicans; settings: Candida albicans; for IC50: ATCC90028, read-out: C. albicans IC50; for MFC: ATCC90028, read-out: C. albicans MFC; for MIC: ATCC90028, read-out: C. albicans MIC
How it was run: (§1)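 Modified NCCLS broth method in Sabouraud dextrose. Inoculum set by OD630 to 1.5 × 10^3 CFU/mL. Test compound serially diluted in 20% DMSO/saline, duplicate wells, up to 20 μg/mL. Incubated 70–74 h at 35 °C; 530 nm read before and after. IC50 is 50% growth inhibition; MIC is no detectable growth. MFC from clear wells subcultured on agar. Amphotericin B control.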

C. neoformans ATCC90113 = experiment: in vitro antifungal activity; assay type: cell-based, Cryptococcus neoformans; settings: Cryptococcus neoformans; for IC50: ATCC90113, read-out: C. neoformans IC50; for MFC: ATCC90113, read-out: C. neoformans MFC; for MIC: ATCC90113, read-out: C. neoformans MIC
How it was run: as §1

A. fumigatus ATCC 90906 = experiment: in vitro antifungal activity; assay type: cell-based, Aspergillus fumigatus; settings: Aspergillus fumigatus; for IC50: ATCC90906, read-out: A. fumigatus IC50; for MFC: ATCC90906, read-out: A. fumigatus MFC; for MIC: ATCC90906, read-out: A. fumigatus MIC
How it was run: as §1

SA (ATCC29213) = experiment: in vitro antibacterial activity; assay type: cell-based; settings: Staphylococcus aureus; for IC50: ATCC29213, read-out: IC50 (concentration that affords 50% growth inhibition), SA; for MBC: ATCC29213, read-out: MBC (minimum bactericidal concentration), SA; for MIC: ATCC29213, read-out: MIC, SA
How it was run: (§2)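 Test compound serially diluted in 20% DMSO/saline and plated in duplicate, up to 20 μg/mL. Inoculum in cation-adjusted Mueller–Hinton broth, pH 7.3, set by OD630 to 5 × 10^5 CFU/mL. Incubated 16–20 h at 35 °C; 530 nm read before and after. IC50 is 50% growth inhibition; MIC is no detectable growth. MBC from clear wells subcultured on agar. Ciprofloxacin control.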

MRSA (ATCC33591) = experiment: in vitro antibacterial activity; assay type: cell-based, methicillin-resistant Staphylococcus aureus; settings: Staphylococcus aureus, ATCC33591|MRSA, read-out: MIC, MRSA
How it was run: as §2

[3] = system: M. intracellulare (ATCC23068); experiment: in vitro antibacterial activity, modified alamarBlue procedure; assay type: cell-based, Mycobacterium intracellulare; settings: Mycobacterium intracellulare; for IC50: ATCC23068, read-out: IC50 (concentration that affords 50% growth inhibition), M. intracellulare; for MBC: ATCC23068, read-out: MBC (minimum bactericidal concentration), M. intracellulare; for MIC: ATCC23068, read-out: MIC, M. intracellulare
How it was run: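 Modified alamarBlue microplate method. Test compound serially diluted in 20% DMSO/saline, duplicate wells, up to 20 μg/mL. Inoculum 2.0 × 10^6 CFU/mL in Middlebrook 7H9 with OADC, pH 7.3, containing 5% alamarBlue. Incubated 70–74 h at 37 °C, 10% CO2; fluorescence 544ex/590em read before and after. MIC: no blue-to-pink change. MBC by subculturing blue wells on agar. Ciprofloxacin control.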

Row | Compound | IC50 (P. falciparum (D6)) [mg/L] | IC50 (P. falciparum (W2)) [mg/L] | cytotoxicity CTX [1] | IC50 [2] [mg/L] | IC90 [2] [mg/L] | IC50 (C. albicans ATCC90028) [mg/L] | MFC (C. albicans ATCC90028) [mg/L] | MIC (C. albicans ATCC90028) [mg/L] | IC50 (C. neoformans ATCC90113) [mg/L] | MFC (C. neoformans ATCC90113) [mg/L] | MIC (C. neoformans ATCC90113) [mg/L] | IC50 (A. fumigatus ATCC 90906) [mg/L] | MFC (A. fumigatus ATCC 90906) [mg/L] | MIC (A. fumigatus ATCC 90906) [mg/L] | IC50 (SA (ATCC29213)) [mg/L] | MBC (SA (ATCC29213)) [mg/L] | MIC (SA (ATCC29213)) [mg/L] | MIC (MRSA (ATCC33591)) [mg/L] | IC50 [3] [mg/L] | MBC [3] [mg/L] | further results
1 | CCCCCCCOc1c(OC)cc(NC(C)CCCNC(=O)C(N)C(C)CC)c2nc(C(C)(C)C)ccc12 (stereo not drawn) [compound 114, 2-Amino-N-(4-(2-tert-butyl-5-(heptyloxy)-6-methoxyquinolin-8-ylamino)pentyl)-3-methylpentanamide] | 4.5 (≈ 8.29 µM) | 2.9 (≈ 5.34 µM) | NC (NC, not cytotoxic up to 4760 ng/mL (4.76 μg/mL)) | 3.8 (≈ 7 µM) | 7 (≈ 12.9 µM) | 14.2 (≈ 26.2 µM) | > 20 | > 20 | 1.07 (≈ 1.97 µM) | 2.5 (≈ 4.61 µM) | 2.5 (≈ 4.61 µM) | > 20 | > 20 | > 20 | 2.19 (≈ 4.03 µM) | 5 (≈ 9.21 µM) | 5 (≈ 9.21 µM) | 5 (≈ 9.21 µM) | 5.63 (≈ 10.4 µM) | 20 (≈ 36.8 µM) | MIC [3]: 10 mg/L (≈ 18.4 µM)
2 | CCCCCCCOc1c(OC)cc(NC(C)CCCNC(=O)C(N)Cc2cc3ccccc3[nH]2)c2nc(C(C)(C)C)ccc12 (stereo not drawn) [compound 115, 2-Amino-N-(4-(2-tert-butyl-5-(heptyloxy)-6-methoxyquinolin-8-ylamino)pentyl)-3-(1H-indol-2-yl)propanamide] | 3.3 (≈ 5.36 µM) | 2.8 (≈ 4.55 µM) | NC (NC, not cytotoxic up to 4760 ng/mL (4.76 μg/mL)) | 19 (≈ 30.9 µM) | 32 (≈ 52 µM) | > 20 | > 20 | > 20 | 1.36 (≈ 2.21 µM) | 2.5 (≈ 4.06 µM) | 2.5 (≈ 4.06 µM) | > 20 | > 20 | > 20 | 4.56 (≈ 7.4 µM) | 10 (≈ 16.2 µM) | 10 (≈ 16.2 µM) | 5 (≈ 8.12 µM) | 8.74 (≈ 14.2 µM) | 20 (≈ 32.5 µM) | MIC [3]: 10 mg/L (≈ 16.2 µM)
3 | CCCCCCCOc1c(OC)cc(NC(C)CCCNC(=O)C(N)CCSC)c2nc(C(C)(C)C)ccc12 (stereo not drawn) [compound 116, 2-Amino-N-(4-(2-tert-butyl-5-(heptyloxy)-6-methoxyquinolin-8-ylamino)pentyl)-4-(methylthio)butanamide] | 4.76 (≈ 8.49 µM) | 3.2 (≈ 5.71 µM) | NC (NC, not cytotoxic up to 4760 ng/mL (4.76 μg/mL)) | 4.1 (≈ 7.31 µM) | 12 (≈ 21.4 µM) | > 20 | > 20 | > 20 | 1.29 (≈ 2.3 µM) | 10 (≈ 17.8 µM) | 10 (≈ 17.8 µM) | > 20 | > 20 | > 20 | 4.07 (≈ 7.26 µM) | 10 (≈ 17.8 µM) | 10 (≈ 17.8 µM) | 5 (≈ 8.92 µM) | > 20 | > 20 | MIC [3]: > 20 mg/L
4 | CCCCCCCCOc1c(OC)cc(NC(C)CCCNC(=O)C(N)C(C)CC)c2nc(C(C)(C)C)ccc12 (stereo not drawn) [compound 119, 2-Amino-N-(4-(2-tert-butyl-6-methoxy-5-(octyloxy)quinolin-8-ylamino)pentyl)-3-methylpentanamide] | > 4.76 | > 4.76 | NC (NC, not cytotoxic up to 4760 ng/mL (4.76 μg/mL)) | 6.04 (≈ 10.8 µM) | 26.9 (≈ 48.4 µM) | > 20 | > 20 | > 20 | 2.87 (≈ 5.15 µM) | 10 (≈ 18 µM) | 10 (≈ 18 µM) | > 20 | > 20 | > 20 | 5.03 (≈ 9.03 µM) | > 20 | > 20 | > 20 | > 20 | > 20 | MIC [3]: > 20 mg/L
5 | CCCCCCCCOc1c(OC)cc(NC(C)CCCNC(=O)C(N)CCSC)c2nc(C(C)(C)C)ccc12 (stereo not drawn) [compound 120, 2-Amino-N-(4-(2-tert-butyl-6-methoxy-5-(octyloxy)quinolin-8-ylamino)pentyl)-4-(methylthio)butanamide] | 0.16 (≈ 0.278 µM) | 0.15 (≈ 0.261 µM) | NC (NC, not cytotoxic up to 4760 ng/mL (4.76 μg/mL)) | 6.99 (≈ 12.2 µM) | 26.4 (≈ 46 µM) | > 20 | > 20 | > 20 | 2.74 (≈ 4.77 µM) | 5 (≈ 8.7 µM) | 5 (≈ 8.7 µM) | > 20 | > 20 | > 20 | 11.7 (≈ 20.3 µM) | > 20 | 20 (≈ 34.8 µM) | 20 (≈ 34.8 µM) | 20 (≈ 34.8 µM) | > 20 | MIC [3]: > 20 mg/L
6 | CCCCCCCCOc1c(OC)cc(NC(C)CCCNC(=O)C(N)Cc2cc3ccccc3[nH]2)c2nc(C(C)(C)C)ccc12 (stereo not drawn) [compound 122, 2-Amino-N-(4-(2-tert-butyl-6-methoxy-5-(octyloxy)quinolin-8-ylamino)pentyl)-3-(1H-indol-2-yl)propanamide] | > 4.76 | > 4.76 | NC (NC, not cytotoxic up to 4760 ng/mL (4.76 μg/mL)) | 9.32 (≈ 14.8 µM) | 25.7 (≈ 40.8 µM) | > 20 | > 20 | > 20 | 6.8 (≈ 10.8 µM) | > 20 | 20 (≈ 31.8 µM) | > 20 | > 20 | > 20 | 12 (≈ 19 µM) | > 20 | 20 (≈ 31.8 µM) | 20 (≈ 31.8 µM) | > 20 | > 20 | MIC [3]: > 20 mg/L
7 | CCCCCCCCOc1c(OC)cc(NC(C)CCCNC(=O)C2CCCN2)c2nc(C(C)(C)C)ccc12 (stereo not drawn) [compound 123, N-(4-(2-tert-Butyl-6-methoxy-5-(octyloxy)quinolin-8-ylamino)pentyl)pyrrolidine-2-carboxamide] | > 4.76 | > 4.76 | NC (NC, not cytotoxic up to 4760 ng/mL (4.76 μg/mL)) | 12.4 (≈ 22.9 µM) | 38.4 (≈ 71 µM) | > 20 | > 20 | > 20 | 2.89 (≈ 5.34 µM) | 5 (≈ 9.25 µM) | 5 (≈ 9.25 µM) | > 20 | > 20 | > 20 | 10.4 (≈ 19.3 µM) | 20 (≈ 37 µM) | 20 (≈ 37 µM) | 10 (≈ 18.5 µM) | > 20 | > 20 | MIC [3]: > 20 mg/L
